# Sampled rows, rich in hits. Any-hit rate of the full collection: about 3.7%.
# hERG protect: hERG rescue from dofetilide block, primary screen, cell-based, CHO-hERG, FluxOR thallium flux, dofetilide IC70; Voltage-gated inwardly rectifying potassium channel KCNH2 (Homo sapiens), Q12809; dofetilide IC70 present; activation (rescue from dofetilide block), less the hit threshold, % at 10 µM; hit rate 0.51% among 310,000;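 active means activation above the mean of controls blocked by dofetilide plus 5 SD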;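 further: thallium influx through hERG after potassium depolarization seen as dye fluorescence rise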
# KCNK3 block: human KCNK3 channel inhibitors, primary screen, CHO cells, FluxOR thallium flux, B-score. Potassium channel subfamily K member 3 (Homo sapiens), O14649. FluxOR fluorescence; stronger effect = lower value. B-score at 10 µM. hit rate 0.84% among 340,000. AID 602410, 2012;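 active means B-score under library mean minus 4 SD, starting fluorescence ratio at most library mean plus 5 SD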;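 further: more negative B-score means stronger inhibition of thallium flux through KCNK3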
# Kir21 inh: inhibitors of mouse Kir2.1 inward-rectifier potassium channel; B-score at 10 µM; HEK293-Kir2.1, FluxOR thallium flux fluorescence; stronger effect = lower value; AID 1672, 2009; hit rate 0.85% among 310,000; Inward rectifier potassium channel 2 (Mus musculus), P35561;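 active means fluorescence ratio B-score at or below minus 3 SD of library scores, with starting-brightness B-score within 2 SD, cut at about -4.2 in these data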;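 further: channel flux triggered by added potassium and thallium sulfate stimulus; B-score of peak minus minimum fluorescence over baseline after thallium stimulus; more negative B-score means stronger Kir2.1 block with less thallium influx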
# KCNQ1 block: inhibitors of human KCNQ1 channel, primary screen, cell-based, thallium flux, high-throughput; Potassium voltage-gated channel subfamily KQT member 1 (Homo sapiens), P51787; CHO-K1 KCNQ1, FluxOR thallium flux fluorescence; stronger effect = higher value; B-score at 10 µM; hit rate 1.3% among 310,000; AID 2642, 2010;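 active means compounds whose thallium flux B-score, printed positive for inhibition, exceeds three library SD while starting fluorescence stays within three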;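 further: channel opened by potassium depolarization with thallium stimulus after 20 min compound exposure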
# Target sequence (P51787 whole entry, looked up): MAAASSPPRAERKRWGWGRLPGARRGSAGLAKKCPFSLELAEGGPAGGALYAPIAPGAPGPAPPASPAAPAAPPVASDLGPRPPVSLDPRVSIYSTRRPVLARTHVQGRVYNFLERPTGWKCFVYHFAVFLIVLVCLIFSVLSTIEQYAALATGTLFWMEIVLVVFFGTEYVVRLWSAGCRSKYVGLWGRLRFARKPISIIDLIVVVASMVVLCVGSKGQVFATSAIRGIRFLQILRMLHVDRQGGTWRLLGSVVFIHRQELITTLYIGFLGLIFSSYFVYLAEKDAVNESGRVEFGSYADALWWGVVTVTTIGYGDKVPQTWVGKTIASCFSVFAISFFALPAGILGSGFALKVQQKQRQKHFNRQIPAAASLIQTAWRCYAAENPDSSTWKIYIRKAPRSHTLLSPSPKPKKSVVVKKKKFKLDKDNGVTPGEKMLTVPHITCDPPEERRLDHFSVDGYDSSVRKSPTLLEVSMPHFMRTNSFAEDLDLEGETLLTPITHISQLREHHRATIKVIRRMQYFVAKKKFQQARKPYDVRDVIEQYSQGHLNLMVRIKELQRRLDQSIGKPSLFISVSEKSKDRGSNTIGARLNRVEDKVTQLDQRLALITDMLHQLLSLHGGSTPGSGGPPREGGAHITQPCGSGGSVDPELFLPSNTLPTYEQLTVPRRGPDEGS
# KCNQ1 act: potentiators or activators of KCNQ1 channel, primary screen, cell-based, thallium flux, high-throughput; CHO-K1 KCNQ1, thallium flux FluxOR fluorescence; stronger effect = higher value; Potassium voltage-gated channel subfamily KQT member 1 (Homo sapiens), P51787; hit rate 0.35% among 310,000; AID 2648, 2010; B-score at 10 µM;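 active means fluorescence ratio B-score, a plate-corrected score, at least three library SD, with initial intensity B-score within 5 SD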
#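 Doses: Single concentration per compound, DMSO matched to controls | Test system: KCNQ1-transfected CHO-K1 cells | Timing: 90 min dye loading and 20 min compound exposure, both at room temperature | Measured by: Kinetic FluxOR thallium fluorescence, 10-s 1-Hz baseline, 110-s post-stimulus read | Medium: Assay buffer with matched DMSO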
# KCNK9 inh: KCNK9 potassium channel inhibitors, primary screen, HEK293 cells, thallium flux; FluxOR thallium flux fluorescence; stronger effect = lower value; B-score at 10 µM; hit rate 1.2% among 310,000; AID 488922, 2010;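 active means ratio B-score over 3 SD below the library mean, with starting fluorescence within 5 SD of its mean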;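 further: negative B-score means less thallium flux so channel inhibition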
# KCNQ1 block val: KCNQ1 potassium channel inhibitors, confirmation, cell-based, Tl flux, duplicate | AID 588353, 2011 | hit rate 93% among 1,600 | KCNQ1 cell line, FluxOR thallium flux fluorescence | shares compounds with KCNQ1 block | inhibition, % at 10 µM;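 active means primary screen active, with duplicate mean exceeding buffer control mean plus 3 SD of buffer wells, cut at about 28% in these data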;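 further: 0% = buffer control ratio and 100% = XE991 inhibitor control ratio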
# CHO Tl flux: thallium flux effects in parental CHO cells, counter-screen for KCNQ1 inhibitor project, cell-based, Tl flux; shares compounds with KCNQ1 block; parental CHO-K1, FluxOR thallium flux fluorescence ratio; stronger effect = lower value; zero means no signal rise above baseline; fluorescence ratio (Tl flux) at 10 µM; hit rate 21% among 1,600; AID 588366, 2011;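 active means mean of duplicate thallium-flux fluorescence ratios in parental host cells more than 5 SD below the buffer control mean, cut at about 0.38 in these data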;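 further: ratio is peak minus minimum fluorescence divided by baseline fluorescence; actives read low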
# KCNQ1 APC inh: KCNQ1 channel inhibitors, confirmation, orthogonal assay, cell-based, automated electrophysiology; shares compounds with KCNQ1 block; KCNQ1-CHO cells, automated patch clamp current; calls only at 10 µM; hit rate 20% among 490; AID 624120, 2012;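 active means KCNQ1 current drop exceeding 3 SD of negative control wells, seen in both duplicate runs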;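 further: steady state current during a 2 s step from -80 to +40 mV; negative values mean current inhibition and positive values mean potentiation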
# KCNQ2 inh: KCNQ2 channel inhibition, selectivity assay for KCNQ1 inhibitor project, cell-based; hit rate 71% among 1,600; inhibition, % at 10 µM; shares compounds with KCNQ1 block; KCNQ2 cells, FluxOR thallium flux fluorescence; AID 651746, 2012;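 active means mean percent inhibition of the KCNQ2 thallium signal more than 5 SD above the buffer-only control wells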;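 further: KCNQ2 expressed in CHO cells; 0% = buffer control wells and 100% = XE-991 inhibitor control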
# KCNQ1 KCNE1 spec: KCNQ1/KCNE1 channel inhibition, selectivity assay for KCNQ1 inhibitor project, CHO-K1 cells, thallium flux, FluxOR. FluxOR thallium flux fluorescence. shares compounds with KCNQ1 block. AID 652147, 2013. inhibition, % at 10 µM. hit rate 77% among 1,600;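 active means mean percent inhibition of duplicate wells above the buffer-only control mean plus 3 SD of those controls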;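 further: 0% = buffer only wells and 100% = XE-991 inhibitor control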
# Numbers without * were called inactive; i = inactive; · = no result shown; + = active, no number.
SMILES,hERG protect,KCNK3 block,Kir21 inh,KCNQ1 block,KCNQ1 act,KCNK9 inh,KCNQ1 block val,CHO Tl flux,KCNQ2 inh,KCNQ1 KCNE1 spec,others
CC(=O)c1cccc(NC(=O)c2ccc3c(c2)CCN3S(=O)(=O)c2ccccc2)c1,-9,i,-0.31,6*,i,i,65*,0.53,i,78%*,
CCOc1ccccc1CNC(=O)C1CCN(c2nnc(C)c3c(C)n(-c4ccc(C)cc4)nc23)CC1,-11,i,-0.54,i,i,i,·,·,·,·,
N#Cc1c(C(F)(F)F)cc(-c2ccc(F)cc2)[nH]c1=O,-6,i,0.28,11*,i,i,40*,0.54,i,i,
CC1CC(C)CN(C(=O)c2ccc(C#N)cc2)C1 (stereo unspecified),-6,i,-2,i,i,i,·,·,·,·,
Cc1c(C(=O)NCCC2=CCCCC2)sc2ncnc(N3CCCCC3C)c12 (stereo unspecified),-17,i,1.6,8*,i,i,164*,0.33*,150%*,+,
COc1ccc(N=c2cc(-c3ccc(OC)cc3)oc3ccccc23)cc1,-11,i,-3.8,12*,i,i,147*,0.36*,i,+,
Cc1ccc2cc(C#N)c(N3CCCC3)nc2c1C,-1,i,2,i,i,i,·,·,·,·,
Cc1cc(C(=O)NCc2cc(F)cc3c2OCOC3)nn1C,-8,i,1.2,i,i,i,·,·,·,·,
COc1ccc(Cl)cc1NC(=S)NCCc1ccc(F)cc1,-12,i,-4.6*,6*,i,i,64*,0.49,114%*,50%*,
Cc1ccc(NC(=O)c2sc3nc(C)nc(N4CCN(c5ccccn5)CC4)c3c2C)c(C)c1,-13,i,0.54,8*,i,i,84*,0.46,97%*,98%*,
Cc1ccc(NC(=S)NC2CCCCC2)cc1S(=O)(=O)N(C)C,-19,i,2,7*,i,i,132*,0.52,107%*,i,KCNQ1 APC inh=i
c1ccc(CCNc2ncnc3ccccc23)cc1,-17,i,0.42,8*,i,i,139*,0.48,84%*,110%*,KCNQ1 APC inh=i
CCCCn1c(N)c(N(CC(C)C)C(=O)c2ccc([N+](=O)[O-])o2)c(=O)[nH]c1=O,·,i,·,·,·,·,·,·,·,·,
Cc1ccc(C)c(S(=O)(=O)N2CCCC2CNC(=O)C(=O)NC2CCCC2)c1 (stereo unspecified),-7,i,0.31,i,i,i,·,·,·,·,
CC(=O)NC(Cc1cccc(C)c1)C(=O)NC1CCN(C(=O)c2ccc([N+](=O)[O-])cc2)CC1 (stereo unspecified),-6,i,1.4,i,i,i,·,·,·,·,
COc1ccccc1OCC(=O)NNC(=O)C1CCN(c2ncnc3sc(C)c(C)c23)CC1,·,i,·,·,·,·,·,·,·,·,
CCOC(=O)c1c(NC(=O)c2ccccc2C)sc2c1CC(C)(C)OC2,-10,i,0.27,7*,i,i,86*,0.44,92%*,150%*,
COc1ccc(C(=O)NC(C)c2cnn(-c3ccccn3)c2C)o1 (stereo unspecified),-13,i,0.18,i,i,i,·,·,·,·,
CC(C)(C)c1cc(NCc2ccccn2)n2ncc(-c3ccccc3)c2n1,-13,i,0,7*,i,i,72*,0.45,i,61%*,
O=C(NCC(c1ccco1)N1CCN(c2ccccc2)CC1)c1ccc2c(c1)OCO2 (stereo unspecified),-14,i,0.31,i,i,i,·,·,·,·,
O=C1COc2ccc(C(=O)COC(=O)COc3ccccc3[N+](=O)[O-])cc2N1,-7,i,-3.9,i,i,i,·,·,·,·,
Cc1cc(Cl)c(OCCCNCc2ccccc2)c(Br)c1,-23,i,-11,6*,i,i,37*,0.57,73%*,i,
CSc1ccccc1OCc1cc(C(=O)NCCN2CCCc3ccccc32)no1,-6,i,-0.24,i,i,i,·,·,·,·,
COc1ccc(NC(=O)c2ccc(CN3CCN(c4ccccc4)CC3)cc2)cc1,-4,i,-0.29,6*,i,i,0,0.5,i,i,
Cc1cccn2c(=O)nc(SCC(=O)Nc3ccc4c(c3)OCO4)nc12,-8,i,-1.5,i,i,i,·,·,·,·,
SMILES,hERG protect,KCNK3 block,Kir21 inh,KCNQ1 block,KCNQ1 act,KCNK9 inh,KCNQ1 block val,CHO Tl flux,KCNQ2 inh,KCNQ1 KCNE1 spec,others
COc1ccc(-c2csc3nc[nH]c(=O)c23)cc1OC,-3,i,-0.48,i,i,i,·,·,·,·,
O=C(NC1CCCCC1)C(c1ccccn1)N(C(=O)c1csnn1)c1ccccc1F (stereo unspecified),-4,i,1.9,i,i,i,·,·,·,·,
COc1cccc(-c2cc(C(F)(F)F)n3ncc(C(=O)O)c3n2)c1,-7,i,0.72,i,i,i,·,·,·,·,
Cc1ccc(S(=O)(=O)N2CCCc3cc(NC(=O)c4c(F)cccc4F)ccc32)cc1,-7,i,1.4,7*,i,i,66*,0.44,85%*,100%*,
Cc1ccc2c(cnn2C(=O)CCC(=O)N2CCCCC2C)c1 (stereo unspecified),-11,i,-0.54,i,i,i,·,·,·,·,
O=C(Nc1ccc(Oc2ccc(NC(=O)Nc3ccccc3Cl)cc2)cc1)Nc1ccccc1Cl,-4,i,1.4,i,i,i,·,·,·,·,
CCCCc1nc2ccccc2c(C(=O)O)c1C,-11,i,0.81,i,i,i,·,·,·,·,
O=C(c1cc(COc2cccc3cnccc23)on1)N1CCCC(CCCO)C1 (stereo unspecified),-24,i,2.3,14*,i,i,108*,0.47,92%*,44%*,KCNQ1 APC inh=i
O=C(Nn1c(O)c(C=C2N=c3ccccc3=N2)sc1=S)c1ccc(Cl)cc1,-9,i,-1.9,i,i,i,·,·,·,·,

# Bioassay records deposited in PubChem BioAssay by Johns Hopkins Ion Channel Center.
